According to ChEMBL document CHEMBL3526053, “Species-dependent uptake of glycylsarcosine but not oseltamivir in Pichia pastoris expressing the rat, mouse, and human intestinal peptide transporter PEPT1” (Drug Metab Dispos, 2012):

Tests used:
Assay type in all cases: ADME
[1] = biological target: T1, Solute carrier family 15 member 1 (Rattus norvegicus, UniProt P51574); experiment: Drug uptake in Pichia pastoris GS115 expressing rat recombinant PEPT1 at 5 uM after 30s by dual-channel liquid scintillation counting analysis in presence of acyclovir relative to control; settings: in vivo, 0.5 min
T1 sequence (P51574 whole entry): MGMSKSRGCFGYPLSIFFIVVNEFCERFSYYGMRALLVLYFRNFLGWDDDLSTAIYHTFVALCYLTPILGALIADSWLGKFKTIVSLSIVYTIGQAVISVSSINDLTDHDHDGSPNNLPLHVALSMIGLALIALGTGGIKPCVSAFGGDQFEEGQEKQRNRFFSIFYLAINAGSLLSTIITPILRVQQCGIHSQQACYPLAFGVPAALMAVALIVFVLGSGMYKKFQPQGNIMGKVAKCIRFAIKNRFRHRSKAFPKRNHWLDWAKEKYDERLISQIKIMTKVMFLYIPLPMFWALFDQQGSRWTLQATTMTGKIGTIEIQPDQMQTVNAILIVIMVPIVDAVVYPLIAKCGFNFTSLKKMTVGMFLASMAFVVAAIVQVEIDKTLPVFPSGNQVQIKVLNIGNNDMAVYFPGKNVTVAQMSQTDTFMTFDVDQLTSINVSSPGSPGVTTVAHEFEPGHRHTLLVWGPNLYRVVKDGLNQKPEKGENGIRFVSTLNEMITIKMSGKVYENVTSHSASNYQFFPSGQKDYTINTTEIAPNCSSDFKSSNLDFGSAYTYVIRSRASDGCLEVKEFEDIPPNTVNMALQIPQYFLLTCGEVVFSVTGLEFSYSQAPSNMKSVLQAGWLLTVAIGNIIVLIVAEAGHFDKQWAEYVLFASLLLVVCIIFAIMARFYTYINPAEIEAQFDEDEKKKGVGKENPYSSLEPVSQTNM
How it was run: (§1)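 [3H]GlySar 5.0 µM final, 30-s uptake at 24°C in 100 mM potassium phosphate pH 6.5, with or without a potential inhibitor at 10 mM. Cells are methanol-induced transformants. Values are vector-subtracted and expressed as percent of buffer control. Mean ± SE (n=3). ANOVA with Dunnett's test.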

[2] = biological target: T2, Solute carrier family 15 member 1 (Mus musculus, UniProt Q9JIP7); experiment: Drug uptake in Pichia pastoris GS115 expressing mouse recombinant PEPT1 at 5 uM after 30s by dual-channel liquid scintillation counting analysis in presence of cefazolin relative to control; settings: 0.5 min; how it was run: as §1
T2 sequence (Q9JIP7 whole entry): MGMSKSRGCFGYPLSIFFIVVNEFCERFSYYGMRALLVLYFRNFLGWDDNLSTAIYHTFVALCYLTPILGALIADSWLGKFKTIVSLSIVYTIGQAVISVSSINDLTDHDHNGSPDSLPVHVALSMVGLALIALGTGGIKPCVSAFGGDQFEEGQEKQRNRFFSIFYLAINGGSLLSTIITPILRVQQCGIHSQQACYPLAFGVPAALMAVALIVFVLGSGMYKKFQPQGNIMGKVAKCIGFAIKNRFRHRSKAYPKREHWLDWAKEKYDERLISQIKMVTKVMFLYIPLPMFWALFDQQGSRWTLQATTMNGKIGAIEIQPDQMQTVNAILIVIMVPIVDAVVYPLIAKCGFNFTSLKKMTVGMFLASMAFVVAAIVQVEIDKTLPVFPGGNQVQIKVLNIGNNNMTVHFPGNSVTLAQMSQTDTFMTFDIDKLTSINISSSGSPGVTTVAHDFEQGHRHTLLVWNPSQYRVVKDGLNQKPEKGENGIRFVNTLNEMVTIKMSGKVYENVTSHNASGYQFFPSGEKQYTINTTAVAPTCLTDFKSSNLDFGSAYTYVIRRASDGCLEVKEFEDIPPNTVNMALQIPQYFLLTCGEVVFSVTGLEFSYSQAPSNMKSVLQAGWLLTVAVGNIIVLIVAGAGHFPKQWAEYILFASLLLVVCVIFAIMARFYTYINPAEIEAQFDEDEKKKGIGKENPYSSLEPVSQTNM

[3] = biological target: T3, Solute carrier family 15 member 1 (Homo sapiens, UniProt P46059); experiment: Drug uptake in Pichia pastoris GS115 expressing human recombinant PEPT1 at 5 uM after 30s by dual-channel liquid scintillation counting analysis in presence of cephalothin relative to control; settings: 0.5 min; how it was run: as §1
T3 sequence (P46059 whole entry): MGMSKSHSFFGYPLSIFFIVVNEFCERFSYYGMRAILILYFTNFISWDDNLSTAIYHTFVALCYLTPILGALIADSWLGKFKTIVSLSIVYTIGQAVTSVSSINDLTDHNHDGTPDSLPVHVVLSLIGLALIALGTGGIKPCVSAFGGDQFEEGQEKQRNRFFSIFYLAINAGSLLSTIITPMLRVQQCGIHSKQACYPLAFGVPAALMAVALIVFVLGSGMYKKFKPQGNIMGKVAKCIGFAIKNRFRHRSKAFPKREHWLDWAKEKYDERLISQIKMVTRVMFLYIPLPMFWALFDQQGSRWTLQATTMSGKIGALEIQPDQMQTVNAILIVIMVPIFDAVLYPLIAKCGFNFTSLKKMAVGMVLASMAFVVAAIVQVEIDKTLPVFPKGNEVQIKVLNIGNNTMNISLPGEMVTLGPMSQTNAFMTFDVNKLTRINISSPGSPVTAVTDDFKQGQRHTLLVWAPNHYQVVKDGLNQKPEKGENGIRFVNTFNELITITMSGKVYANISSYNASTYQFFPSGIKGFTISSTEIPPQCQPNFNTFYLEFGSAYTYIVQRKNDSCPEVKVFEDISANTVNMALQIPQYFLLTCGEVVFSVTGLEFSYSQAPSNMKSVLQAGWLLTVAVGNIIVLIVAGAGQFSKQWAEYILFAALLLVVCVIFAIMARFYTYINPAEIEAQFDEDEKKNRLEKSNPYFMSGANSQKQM

[4] = biological target: T3, Solute carrier family 15 member 1; experiment: Drug uptake in Pichia pastoris GS115 expressing human recombinant PEPT1 at 5 uM after 30s by dual-channel liquid scintillation counting analysis in presence of cephapirin relative to control; settings: 0.5 min; how it was run: as §1
[5] = biological target: T3, Solute carrier family 15 member 1; experiment: Drug uptake in Pichia pastoris GS115 expressing human recombinant PEPT1 at 5 uM after 30s by dual-channel liquid scintillation counting analysis in presence of SITS relative to control; settings: 0.5 min; how it was run: as §1
[6] = biological target: T1, Solute carrier family 15 member 1; experiment: Activity at rat recombinant PEPT1 expressed in Pichia pastoris GS115 assessed as non-saturable rate constant after 30s by dual-channel liquid scintillation counting analysis
How it was run: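 [3H]GlySar concentration series 0.005-10 mM, 30-s uptake at 24°C in 100 mM potassium phosphate pH 6.5. Cells come from His+Mut+ GS115 transformants induced 20-24 h in methanol medium. Uptake is normalised to OD600. Data are fitted to Michaelis-Menten plus a first-order nonsaturable term (Kd), weighting unity. Parameters are mean ± SE (n=9).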

[7] = biological target: T3, Solute carrier family 15 member 1; experiment: Drug uptake in Pichia pastoris GS115 expressing human recombinant PEPT1 at 5 uM after 30s by dual-channel liquid scintillation counting analysis in presence of L-histidine relative to control; settings: 0.5 min; how it was run: as §1

[3H]C(C(=O)O)N(C)C(=O)CN (configuration not stated)
Drug uptake [1]: 109% | Drug uptake [2]: 87.4% | Drug uptake [3]: 84.8% | Drug uptake [4]: 100% | Drug uptake [5]: 127% | Kd [6]: 2.21 uL/OD/min | Drug uptake [7]: 122%
